The subject of experiment [1] is Human immunodeficiency virus 1. Description: Antiviral activity against HIV1 JRCSF infected in human vaginal intraepithelial cells assessed as viral genomic integration relative to control at 30 uM by singleplex PCR assay. The settings on record: Human immunodeficiency virus 1, JRCSF ISOLATE.
For experiment [2], the system named is Human immunodeficiency virus 1. Description: Antiviral activity against HIV1 JRCSF infected in human vaginal epithelium assessed as inhibition of viral genomic integration by titration assay. The note with it: for IC50: Human immunodeficiency virus 1, JRCSF ISOLATE; for Activity: JRCSF ISOLATE. Format: functional. The procedure, abridged: (§1)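 Vaginal epithelial sheets separated from stroma with 5 mM EDTA overnight at 4°C, replenished 1 h with 5 mM CaCl2. Pretreated with compound titrations for 1 h, then spinoculated with 100 ng/ml Gag p24 HIV-1JRCSF for 2 h at 1,200 × g. Sheets washed and cultured 2–3 days at 37°C. Emigrated cells and sheets pooled; Alu-LTR nested real-time PCR run in quadruplicate. Integration expressed relative to untreated infection; IC50 by nonlinear regression.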

In experiment [3] the test system is Human immunodeficiency virus 1. In words: Antiviral activity against HIV1 isolate M1 infected in human vaginal intraepithelial cells assessed as decrease in viral genomic integration at 1 uM after 48 hrs by multiplex PCR assay. The arrangement: scale not given: the % may be the effect or the level left. Format: functional. The procedure, abridged: (§2)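 Vaginal epithelial sheets from two donors, EDTA-isolated and calcium-replenished, were preincubated with compound and then spinoculated with 100 ng/ml Gag p24 of primary mucosal isolate HIV-1M1 for 2 h at 1,200 × g. After 48 h culture, integration was measured by multiplex Alu-LTR/β-actin nested real-time PCR and expressed relative to untreated infection.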

Experiment [4] concerns Human immunodeficiency virus 1. In words: Antiviral activity against HIV1 JRCSF infected in human vaginal intraepithelial cells assessed as decrease in viral genomic integration at 30 uM by multiplex PCR assay. Format: functional, JRCSF ISOLATE. More on the design: scale not given: the % may be the effect or the level left. The procedure, abridged: (§3)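 EDTA-separated vaginal epithelial sheets, calcium-replenished, pretreated 1 h with a single compound concentration, then spinoculated with 100 ng/ml Gag p24 HIV-1JRCSF (2 h, 1,200 × g) and cultured 48 h at 37°C. Integrated DNA measured by Alu-LTR nested real-time PCR against an ACH-2 standard curve, with β-actin normalization run either in separate wells (singleplex) or in the same wells (multiplex). Quadruplicate PCRs; integration relative to untreated infection.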

Experiment [5] concerns Human immunodeficiency virus 1. In words: Antiviral activity against HIV1 JRCSF infected in human vaginal intraepithelial cells assessed as decrease in viral genomic integration at 1 uM by singleplex PCR assay. More on the design: scale not given: the % may be the effect or the level left. Format: functional, JRCSF ISOLATE. The procedure, abridged: as §3
Experiment [6] relates to Human immunodeficiency virus 1. In words: Antiviral activity against HIV1 JRCSF infected in human vaginal intraepithelial cells assessed as viral genomic integration relative to control at 1 uM by singleplex PCR assay. The note with it: Human immunodeficiency virus 1, JRCSF ISOLATE.
For experiment [7], the system named is Human immunodeficiency virus 1. Description: Antiviral activity against HIV1 JRCSF infected in human vaginal intraepithelial cells assessed as viral genomic integration relative to control at 0.223 uM by singleplex PCR assay. The settings on record: Human immunodeficiency virus 1, JRCSF ISOLATE.
The subject of experiment [8] is Human immunodeficiency virus 1. Description: Antiviral activity against HIV1 JRCSF infected in human intraepithelial leukocytes assessed as decrease viral integration at 0.1 ug/ml by titration assay. The arrangement: scale not given: the % may be the effect or the level left. Format: functional, JRCSF ISOLATE. In short, it runs like this: as §1
Experiment [9] relates to Human immunodeficiency virus 1. In words: Antiviral activity against HIV1 isolate M1 infected in human vaginal intraepithelial cells assessed as decrease in viral genomic integration at 0.223 uM after 48 hrs by multiplex PCR assay. Format: functional. More on the design: scale not given: the % may be the effect or the level left. In short, it runs like this: as §2
Experiment [10] deals with Human immunodeficiency virus 1. In words: Antiviral activity against HIV1 JRCSF infected in human vaginal epithelium leukocytes assessed as inhibition of viral genomic integration by titration assay. The note with it: JRCSF ISOLATE. The class given is functional, cell-based. In short, it runs like this:
as §1

Experiment [11] concerns Human immunodeficiency virus 1. In words: Antiviral activity against HIV1 JRCSF infected in human vaginal epithelium mucosa assessed as decrease viral integration at 10 ng/ml by titration assay. The settings on record: Human immunodeficiency virus 1, JRCSF ISOLATE. The class given is functional. In short, it runs like this:
as §1

Experiment [12] deals with Human immunodeficiency virus 1. Description: Antiviral activity against HIV1 JRCSF infected in PHA-activated human T cells assessed as inhibition of viral genomic integration by titration assay. The class given is functional, cell-based. The settings on record: T-cell. In short, it runs like this: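 PBMC from two blood donors activated 2 days with 0.4 μg/ml PHA; 100,000 lymphoblasts per well pretreated in duplicate with a concentration series for 1 h at room temperature, infected with 200 ng/ml Gag p24 HIV-1JRCSF for 2 h, washed, cultured 48 h at 37°C in medium with 50 U/ml IL-2. Integrated DNA measured by Alu-LTR nested real-time PCR; IC50 from nonlinear regression.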

The subject of experiment [13] is Human immunodeficiency virus 1. Description: Antiviral activity against HIV1 JRCSF infected in human vaginal intraepithelial cells assessed as decrease in viral genomic integration at 0.223 uM by multiplex PCR assay. Format: functional, JRCSF ISOLATE. The arrangement: scale not given: the % may be the effect or the level left. The procedure, abridged: as §3
Experiment [14] has as its system Human immunodeficiency virus 1. Description: Antiviral activity against HIV1 JRCSF infected in human intraepithelial leukocytes assessed as decrease viral integration at 0.5 ug/ml by titration assay. The class given is functional, JRCSF ISOLATE. More on the design: scale not given: the % may be the effect or the level left. The procedure, abridged:
as §1

Here are results for 4 compounds from ChEMBL document CHEMBL1240364, “Ex vivo comparison of microbicide efficacies for preventing HIV-1 genomic integration in intraepithelial vaginal cells” (Antimicrob Agents Chemother, 2010).

As a reminder, the IC50 is the point on the concentration scale where inhibition reaches its midpoint. Broadly, the inhibition is the drop in the measured response relative to a control, in per cent.

As for `Cc1ccc(-c2ccc3c(c2)C=C(C(=O)Nc2ccc(C[N+](C)(C)C4CCOCC4)cc2)CCC3)cc1.[Cl-]`, the level, % of control at 30 µM in experiment [1] was 10%. Besides, the IC50 in [2] amounted to 5.84 nM. The Activity entry in experiment [2] is “Dose-dependent effect”; in [3], less than 2%; in experiment [4] it was 8.6%.

For the compound `[N-]=[N+]=NCc1cccc(C(=O)/C=C(\O)C(=O)O)c1`, the Activity in experiment [5] was determined as 8.4%. Moreover, in experiment [2], the IC50 was 190 nM and the Activity entry is “Dose-dependent effect”.

Turning to `c1cc(CN2CCCNCCNCCCNCC2)ccc1CN1CCCNCCNCCCNCC1` [PLERIXAFOR], the level, % of control at 1 µM in experiment [6] amounted to 177%. Further, the Activity in experiment [3] is recorded as 117%.

Consider enfuvirtide, for which, in [7], the level, % of control at 0.223 µM was 8%. Moreover, the Activity in experiment [8] was 1.92%; in [9] it was less than 2%; in [10], “Dose-dependent effect”; in [12] (JRCSF ISOLATE), “Dose-dependent effect”; in [13] it was 6%; in experiment [14], 30.4%. Besides, the inhibition at 0.01 µg/mL in experiment [11] was more than 80%. The IC50 in experiment [12] (Human immunodeficiency virus 1, JRCSF ISOLATE) is 7.57 nM.
